Drawing on ChEMBL document CHEMBL1132554, “Inhibition of Trypanosoma cruzi trypanothione reductase by acridines: kinetic studies and structure-activity relationships” (J Med Chem, 1999), this text covers Ki for twelve molecules.

T1 sequence (P28593 whole entry): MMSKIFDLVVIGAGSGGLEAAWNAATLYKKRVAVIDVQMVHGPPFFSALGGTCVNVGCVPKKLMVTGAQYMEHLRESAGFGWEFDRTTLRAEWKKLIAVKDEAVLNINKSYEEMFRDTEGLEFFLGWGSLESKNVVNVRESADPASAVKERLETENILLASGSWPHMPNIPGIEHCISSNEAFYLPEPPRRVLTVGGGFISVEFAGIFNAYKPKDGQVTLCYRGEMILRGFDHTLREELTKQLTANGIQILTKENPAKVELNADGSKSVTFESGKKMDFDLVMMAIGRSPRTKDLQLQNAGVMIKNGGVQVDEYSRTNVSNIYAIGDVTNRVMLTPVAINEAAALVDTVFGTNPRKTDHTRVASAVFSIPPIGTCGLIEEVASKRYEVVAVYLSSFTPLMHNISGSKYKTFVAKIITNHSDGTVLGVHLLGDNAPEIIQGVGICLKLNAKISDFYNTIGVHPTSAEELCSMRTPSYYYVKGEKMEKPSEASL

One test addresses T1, Trypanothione reductase (Trypanosoma cruzi, UniProt P28593). The experiment in a line: The mixed type inhibitory activity against trypanothione reductase was evaluated from Lineweaver Burk plots.
Conditions: not given
On to `CCN(CC)CCCCSc1c2ccc(Cl)cc2nc2ccc(OC)cc12`, for which the Ki was found to be 67 µM.
Same read-out and setting: the result for `CCN(CC)CCSc1c2ccc(Cl)cc2nc2ccc(OC)cc12` reads 37 µM.

In a further test the target is T1, Trypanothione reductase. The experiment in a line: The mixed type inhibitory activity against trypanothione reductase was evaluated from Lineweaver Burk plots and Cornish-Bowdwn plots.
Conditions: not given
`CCN(CC)CCCCSc1c2ccc(Cl)cc2nc2ccc(OC)cc12` had a Ki of 21 µM.
`CCN(CC)CCSc1c2ccc(Cl)cc2nc2ccc(OC)cc12` yielded a Ki of 83 µM.

A further test deals with T1, Trypanothione reductase. The experiment in a line: The competitive inhibitory activity against trypanothione reductase was evaluated from Lineweaver Burk plots. Conditions: read-out: Ki app. Put shortly: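 Recombinant T. cruzi TR purified from E. coli SG5, 7–10 mU per assay, at 25 °C in 40 mM Hepes, 1 mM EDTA, pH 7.5 with 100 µM NADPH. TS2 varied without inhibitor and at two inhibitor levels. Each point was measured at least twice. Apparent Ki is the mean of Ki,slope values from Lineweaver–Burk plots at each [I].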
Take `CCN(CC)CCCC(C)Nc1c2ccccc2nc2ccc(OC)cc12` (centres undefined): the Ki stood at 27 µM.
In the case of `CCN(CC)CCCCC(C)Nc1c2ccccc2nc2cc(Cl)ccc12` (centres undefined), the Ki is 11 µM.
On the same count and under the same terms, as for `CCN(CC)CCCC(C)Nc1c2ccccc2nc2cc(Cl)ccc12` (centres undefined), the figure is 10 µM; as for `CCN(CC)CCCCC(C)Nc1c2ccc(Cl)cc2nc2ccc(OC)cc12` (centres undefined), 5.5 µM.
Still for that read-out and setting: the result for `CCN(CC)CCCC(C)Nc1c2ccc(Cl)cc2nc2ccc(OC)cc12` (centres undefined) [QUINACRINE] reads 19 µM; that for `Nc1c2c(nc3ccccc13)CCCC2` [TACRINE], 140 µM; that for `COc1ccc2nc3cc(Cl)ccc3c(N)c2c1`, 7 µM.
On the same count and under the same terms, the result for `Nc1c2ccccc2nc2cc(Cl)ccc12` reads 43 µM.
With `Nc1c2ccccc2nc2ccccc12` [AMINACRINE], the Ki was 38 µM.
For `Nc1c2c(nc3cc(Cl)ccc13)CCCC2`, the Ki came out at 80 µM.
